Measurements taken from ChEMBL document CHEMBL3352813, “Prostaglandin Derivatives: Nonaromatic Phosphodiesterase-4 Inhibitors from the Soft Coral Sarcophyton ehrenbergi” (J Nat Prod, 2014).

Columns and labels:
[1] = molecular target: T1, 3',5'-cyclic-AMP phosphodiesterase 4D (Homo sapiens, UniProt Q08499); assay: Inhibition of human PDE4D2 catalytic domain (86 to 413 amino acids) expressed in Escherichia coli strain BL21 at 10 uM after 15 mins using [3H]-cAMP by liquid scintillation counting
Procedure, shortened: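 Single-point primary screen of percent inhibition against PDE4D2 at an initial concentration of 10 μM, using [3H]cAMP as substrate and liquid scintillation counting of radioactivity. Enzyme was produced using LB medium. Rolipram served as the reference inhibitor. The method follows the authors' earlier reports.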

[2] = molecular target: T1, 3',5'-cyclic-AMP phosphodiesterase 4D; assay: Inhibition of human PDE4D2 catalytic domain (86 to 413 amino acids) expressed in Escherichia coli strain BL21 after 15 mins using [3H]-cAMP by liquid scintillation counting
Procedure, shortened: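 IC50 determined against PDE4D2 only for compounds that gave more than 50% inhibition in the 10 μM primary screen. Substrate was [3H]cAMP and read-out was liquid scintillation counting. Enzyme was produced using LB medium. Rolipram served as the reference inhibitor. The method otherwise follows the authors' earlier reports.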

T1 sequence (Q08499 whole entry, the tested form may be a part): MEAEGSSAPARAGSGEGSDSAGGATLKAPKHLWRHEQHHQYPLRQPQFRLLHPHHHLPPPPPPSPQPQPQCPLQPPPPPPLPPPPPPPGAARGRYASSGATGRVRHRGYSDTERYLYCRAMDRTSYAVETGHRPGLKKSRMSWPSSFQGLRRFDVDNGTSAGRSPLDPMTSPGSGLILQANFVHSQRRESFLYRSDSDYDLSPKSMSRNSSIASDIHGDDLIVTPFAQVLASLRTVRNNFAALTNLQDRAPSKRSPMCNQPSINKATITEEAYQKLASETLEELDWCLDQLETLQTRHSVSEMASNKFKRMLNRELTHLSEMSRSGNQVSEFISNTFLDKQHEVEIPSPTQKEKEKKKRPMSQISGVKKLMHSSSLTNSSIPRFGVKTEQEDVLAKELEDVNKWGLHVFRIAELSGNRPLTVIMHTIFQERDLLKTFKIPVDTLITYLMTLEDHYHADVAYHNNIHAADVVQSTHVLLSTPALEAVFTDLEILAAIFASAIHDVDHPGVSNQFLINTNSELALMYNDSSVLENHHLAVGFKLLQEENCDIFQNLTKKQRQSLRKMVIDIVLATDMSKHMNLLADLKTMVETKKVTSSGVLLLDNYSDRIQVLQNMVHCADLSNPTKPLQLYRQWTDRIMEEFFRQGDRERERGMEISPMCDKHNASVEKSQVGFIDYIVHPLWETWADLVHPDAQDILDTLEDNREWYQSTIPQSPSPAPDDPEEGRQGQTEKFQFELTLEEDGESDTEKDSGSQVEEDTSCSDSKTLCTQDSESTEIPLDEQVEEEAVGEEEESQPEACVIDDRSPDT

SMILES | inhibition [1] [%] | IC50 [2] [µM]
CCCCC[C@@H](/C=C/[C@@H]1[C@@H](C/C=C\CCCC(=O)OC)[C@@H](OC(C)=O)C[C@H]1OC(C)=O)OC(C)=O | 94.6 | 1.4
CCCCC[C@@H](/C=C/[C@@H]1[C@@H](C/C=C\CCCC(=O)OC)[C@@H](OC(C)=O)C[C@H]1O)OC(C)=O | 74.7 | 4.7
CCCCC[C@@H](/C=C/[C@@H]1[C@@H](CCCCCCC(=O)OC)[C@@H](O)C[C@H]1OC(C)=O)OC(C)=O | 41.7 | 
CCC(CC[C@@H](/C=C/[C@@H]1[C@@H](C/C=C\CCCC(=O)OC)[C@@H](OC(C)=O)C[C@H]1OC(C)=O)OC(C)=O)OC(C)=O (stereo partly specified) | 66.5 | 3.7
CCCCC[C@@H](/C=C/[C@@H]1[C@@H](C/C=C\CCCC(=O)OC)[C@@H](O)C[C@H]1OC(C)=O)OC(C)=O | 71.9 | 5.5
CCC(CC[C@@H](/C=C/[C@@H]1[C@@H](C/C=C\CCCC(=O)OC)[C@@H](OC(C)=O)C[C@H]1OC(C)=O)OC(=O)[C@@](OC)(c1ccccc1)C(F)(F)F)OC(C)=O (stereo partly specified) | 15.1 | 
CCC(CC[C@@H](/C=C/[C@@H]1[C@@H](C/C=C\CCCC(=O)OC)[C@@H](OC(=O)[C@](OC)(c2ccccc2)C(F)(F)F)C[C@H]1OC(C)=O)OC(=O)[C@](OC)(c1ccccc1)C(F)(F)F)OC(C)=O (stereo partly specified) | 58 | 3.6
CCC(=O)CC[C@@H](/C=C/[C@@H]1[C@@H](C/C=C\CCCC(=O)OC)[C@@H](OC(C)=O)C[C@H]1OC(C)=O)OC(C)=O | 65 | 10.6
CCC(CC[C@@H](/C=C/[C@@H]1[C@@H](C/C=C\CCCC(=O)OC)[C@@H](OC(C)=O)C[C@H]1OC(C)=O)OC(=O)[C@](OC)(c1ccccc1)C(F)(F)F)OC(C)=O (stereo partly specified) | 28.4 | 
CCC(CC[C@@H](/C=C/[C@@H]1[C@@H](C/C=C\CCCC(=O)OC)[C@@H](OC(=O)[C@@](OC)(c2ccccc2)C(F)(F)F)C[C@H]1OC(C)=O)OC(=O)[C@@](OC)(c1ccccc1)C(F)(F)F)OC(C)=O (stereo partly specified) | 51.1 | 5.9
CCCCC[C@@H](/C=C/[C@@H]1[C@@H](/C=C/CCCCC(=O)OC)[C@@H](O)C[C@H]1OC(C)=O)OC(C)=O | 57.3 | 7.2

Further lines, results first:

inhibition [1] [%] | IC50 [2] [µM] | SMILES
-3.93 |  | CCC(O)CC[C@H](O)/C=C/[C@@H]1[C@@H](C/C=C\CCCC(=O)O)[C@@H](O)C[C@H]1O (stereo partly specified)
10.1 |  | CCC(=O)CC[C@H](O)/C=C/[C@@H]1[C@@H](C/C=C\CCCC(=O)O)[C@@H](O)C[C@H]1O
26 |  | CCC(=O)CC[C@H](O)/C=C/[C@@H]1[C@@H](C/C=C\CCCC(=O)O)[C@@H](O)C[C@H]1OC(C)=O
57.2 | 12.1 | CCC(=O)CC[C@@H](/C=C/[C@@H]1[C@@H](C/C=C\CCCC(=O)OC)[C@@H](O)C[C@H]1OC(C)=O)OC(C)=O
-6.05 |  | CCC(CC[C@H](O)/C=C/[C@@H]1[C@@H](C/C=C\CCCC(=O)OC)[C@@H](O)C[C@H]1OC(C)=O)OC(C)=O (stereo partly specified)
50.4 | 16.9 | CCC(=O)CC[C@@H](/C=C/[C@@H]1[C@@H](C/C=C\CCCC(=O)O)[C@@H](O)C[C@H]1OC(C)=O)OC(C)=O
21.9 |  | CCC(=O)CC[C@H](O)/C=C/[C@@H]1[C@@H](C/C=C\CCCC(=O)OC)[C@@H](O)C[C@H]1OC(C)=O
38.7 |  | CCC(CC[C@@H](/C=C/[C@@H]1[C@@H](C/C=C\CCCC(=O)OC)[C@@H](O)C[C@H]1OC(C)=O)OC(C)=O)OC(C)=O (stereo partly specified)
11.4 |  | CCC(CC[C@H](O)/C=C/[C@@H]1[C@@H](C/C=C\CCCC(=O)OC)[C@@H](OC(C)=O)C[C@H]1OC(C)=O)OC(C)=O (stereo partly specified)
3.12 |  | CCC(CC[C@H](O)/C=C/[C@@H]1[C@@H](C/C=C\CCCC(=O)O)[C@@H](O)C[C@H]1OC(C)=O)OC(C)=O (stereo partly specified)
